From paper PMC7781011 (Journal of Inflammation Research, 2020) come the findings set out here.

Read-outs that look alike come from different tables or passages of the source.

Assay [1] addresses T1, rat 5-LOX (Rattus norvegicus, UniProt P12527).
T1 sequence (P12527 1-673): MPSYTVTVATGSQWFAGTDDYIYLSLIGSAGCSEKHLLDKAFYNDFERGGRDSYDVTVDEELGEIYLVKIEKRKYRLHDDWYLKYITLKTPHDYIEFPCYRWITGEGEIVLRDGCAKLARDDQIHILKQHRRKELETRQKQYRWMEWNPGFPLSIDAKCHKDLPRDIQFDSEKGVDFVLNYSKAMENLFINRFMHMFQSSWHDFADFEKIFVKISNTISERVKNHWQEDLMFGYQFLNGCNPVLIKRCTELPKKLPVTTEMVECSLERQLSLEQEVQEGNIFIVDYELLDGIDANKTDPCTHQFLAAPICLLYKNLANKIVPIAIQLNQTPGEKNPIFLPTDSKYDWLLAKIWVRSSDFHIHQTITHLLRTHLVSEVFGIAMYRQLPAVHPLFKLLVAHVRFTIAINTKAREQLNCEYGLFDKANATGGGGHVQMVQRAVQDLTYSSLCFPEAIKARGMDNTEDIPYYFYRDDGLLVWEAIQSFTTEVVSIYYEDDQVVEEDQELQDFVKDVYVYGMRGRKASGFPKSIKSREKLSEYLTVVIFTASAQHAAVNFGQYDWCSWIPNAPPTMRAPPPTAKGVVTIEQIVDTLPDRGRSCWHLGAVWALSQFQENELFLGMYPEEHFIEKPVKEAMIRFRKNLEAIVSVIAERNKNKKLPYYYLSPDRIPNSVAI
Kind of assay: Cell-free fluorometric 5-LOX assay. It counts as biochemical.

In assay [2] the target is T2, human mPGES-1 (Homo sapiens, UniProt O14684).
T2 sequence (O14684 1-152): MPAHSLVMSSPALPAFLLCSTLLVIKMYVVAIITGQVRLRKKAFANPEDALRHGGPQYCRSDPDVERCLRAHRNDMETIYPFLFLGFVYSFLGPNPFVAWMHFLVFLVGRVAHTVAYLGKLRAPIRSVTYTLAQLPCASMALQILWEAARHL
Kind of assay: Cell-free mPGES-1 assay. In kind it is biochemical. In outline: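 Enzyme in 15 mM Tris-HCl pH 7.4 with 1 mM GSH, preincubated 20 min with compound (0.1–100 µM); plate held 15 min at 20°C. PGH2 (final 2.8 µM) added, 45 s at room temperature, then stopped with SnCl2 in 1N HCl. PGE2 by ELISA, in triplicate, % inhibition versus untreated. Human enzyme from E. coli or commercial; mouse enzyme from vas deferens/seminal vesicles. IC50 by four-parameter nonlinear regression.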

Assay [3] deals with PGE2 production, colon tumor spheroids of Apc^Pirc/+ rats. Kind of assay: PGE2 in colon spheroid culture supernatant. It counts as cell-based, rat. The note with it: compared with the untreated control. In outline: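 Pirc rat colorectal crypt/single-cell spheroids grown in ultra-low-attachment wells in B27/N2, FBS, EGF, Noggin, R-spondin 1 and Y-27632 medium, changed every other day. PGE2 in supernatants of treated and untreated wells measured by ELISA, in pg/mL.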

For assay [4], the target named is T3, mouse COX-1 (Mus musculus, UniProt P22437).
T3 sequence (P22437 27-602): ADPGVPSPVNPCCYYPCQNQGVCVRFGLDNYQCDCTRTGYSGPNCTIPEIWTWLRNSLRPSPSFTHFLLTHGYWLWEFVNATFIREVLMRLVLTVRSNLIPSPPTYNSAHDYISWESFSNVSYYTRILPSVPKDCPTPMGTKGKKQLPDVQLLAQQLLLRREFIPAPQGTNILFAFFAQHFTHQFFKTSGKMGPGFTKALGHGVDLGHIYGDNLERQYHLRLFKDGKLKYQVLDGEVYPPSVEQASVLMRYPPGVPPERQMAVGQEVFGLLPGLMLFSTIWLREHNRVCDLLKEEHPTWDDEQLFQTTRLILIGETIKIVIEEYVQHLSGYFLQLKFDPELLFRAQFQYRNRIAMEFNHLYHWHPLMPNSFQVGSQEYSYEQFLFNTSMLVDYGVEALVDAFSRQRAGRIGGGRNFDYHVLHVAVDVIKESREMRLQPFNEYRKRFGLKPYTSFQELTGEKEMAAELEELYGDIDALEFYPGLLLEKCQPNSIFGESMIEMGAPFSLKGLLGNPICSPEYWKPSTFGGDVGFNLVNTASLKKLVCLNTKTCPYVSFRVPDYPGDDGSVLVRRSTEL
Kind of assay: Cell-free fluorometric COX-1 assay. In kind it is biochemical.

For assay [5], the system named is PGI2 production in LPS-stimulated macrophages of humans, mice, and rats. As to the kind of experiment: PGI2 production in LPS-stimulated macrophages, range over species. In kind it is cell-based. The note with it: Macrophage. Summed up: (§1)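 Human macrophages derived from THP-1 monocytes with PMA. Rat/mouse peritoneal macrophages collected by lavage with ice-cold DMEM, selected by glass adherence (1 h, 37°C), Trypan-blue checked. Cells in DMEM+10% FBS at 10,000 (96-well) or 40,000 (24-well) per well, given non-toxic compound doses, then LPS 10 µg/mL for 24 h. PGE2, PGI2 and LTB4 measured in supernatant. IC50 by four-parameter nonlinear regression.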

In assay [6] the test system is LTB4 production in LPS-stimulated macrophages of humans, mice, and rats. As to the kind of experiment: LTB4 production in LPS-stimulated macrophages, range over species. It counts as cell-based. As to conditions: Macrophage, read-out: IC50 range LTB4 production. In outline:
as §1

The target in assay [7] is T4, mouse 5-LOX (Mus musculus, UniProt P48999).
T4 sequence (P48999 1-674): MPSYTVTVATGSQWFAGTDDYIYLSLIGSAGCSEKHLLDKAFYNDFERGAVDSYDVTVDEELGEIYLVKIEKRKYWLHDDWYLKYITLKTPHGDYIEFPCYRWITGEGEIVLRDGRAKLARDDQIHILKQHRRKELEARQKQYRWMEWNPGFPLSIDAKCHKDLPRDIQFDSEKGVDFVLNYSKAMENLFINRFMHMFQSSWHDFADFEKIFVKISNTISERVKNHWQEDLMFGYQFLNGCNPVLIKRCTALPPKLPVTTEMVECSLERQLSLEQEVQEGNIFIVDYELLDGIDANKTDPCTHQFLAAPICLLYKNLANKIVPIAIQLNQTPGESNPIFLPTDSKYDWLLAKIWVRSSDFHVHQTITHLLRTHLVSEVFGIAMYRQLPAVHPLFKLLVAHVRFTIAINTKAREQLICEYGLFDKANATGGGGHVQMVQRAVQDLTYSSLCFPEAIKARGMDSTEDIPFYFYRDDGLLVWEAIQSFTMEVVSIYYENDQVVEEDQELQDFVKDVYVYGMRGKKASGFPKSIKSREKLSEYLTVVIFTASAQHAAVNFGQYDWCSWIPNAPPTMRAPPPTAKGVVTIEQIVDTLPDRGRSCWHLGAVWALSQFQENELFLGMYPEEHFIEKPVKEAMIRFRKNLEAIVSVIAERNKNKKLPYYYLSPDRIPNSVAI
Kind of assay: Cell-free fluorometric 5-LOX assay. It counts as biochemical.

The target of assay [8] is human COX-1 (Homo sapiens, UniProt P23219). As to the kind of experiment: Cell-free fluorometric COX-1 assay. It counts as biochemical.
Chain of human COX-1 (P23219 24-599): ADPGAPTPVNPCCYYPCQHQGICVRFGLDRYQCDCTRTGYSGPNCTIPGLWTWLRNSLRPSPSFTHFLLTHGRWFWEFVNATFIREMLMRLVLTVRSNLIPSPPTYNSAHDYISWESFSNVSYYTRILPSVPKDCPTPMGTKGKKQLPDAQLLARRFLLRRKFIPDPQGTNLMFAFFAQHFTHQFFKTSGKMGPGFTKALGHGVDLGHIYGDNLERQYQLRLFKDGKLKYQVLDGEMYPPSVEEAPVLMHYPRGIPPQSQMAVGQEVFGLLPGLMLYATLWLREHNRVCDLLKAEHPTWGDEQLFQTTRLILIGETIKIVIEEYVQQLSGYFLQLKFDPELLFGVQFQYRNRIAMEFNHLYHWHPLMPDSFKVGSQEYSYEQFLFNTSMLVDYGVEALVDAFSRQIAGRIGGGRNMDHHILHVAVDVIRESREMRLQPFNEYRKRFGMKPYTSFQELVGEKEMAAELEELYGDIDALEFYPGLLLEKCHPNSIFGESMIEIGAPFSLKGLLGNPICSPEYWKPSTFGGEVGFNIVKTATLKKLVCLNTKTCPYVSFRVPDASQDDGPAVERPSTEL

As to `CC1(C)Cc2c(-c3ccccc3)c(-c3ccc(Cl)cc3)c(CC(=O)O)n2C1` [Licofelone, reference compound], the IC50 in assay [1] is 640 nM; in assay [2], 14000 nM; in assay [4] it was 1740 nM; in assay [5] (read-out: IC50 range PGI2 production) it was 850 to 910 nM; in assay [6], 530 to 1600 nM; in assay [7], 2340 nM. Also, it took 1650 nM to reach half-maximal inhibition in assay [8] (IC50). Besides, the “inhibition of PGE2 production” value in assay [3] worked out at 63%.

Turning to `CC1(C)Cc2c(-c3ccccc3)c(-c3ccc(Cl)cc3)c(CC(=O)NCC(=O)O)n2C1` [LFA-9, 2-[[2-[2-(4-chlorophenyl)-6,6-dimethyl-1-phenyl-5,7-dihydropyrrolizin-3-yl]acetyl]amino]acetic acid], the half-maximal inhibitory concentration (IC50) in assay [1] is 890 nM; in assay [2] it was 870 nM; in assay [5] (read-out: IC50 PGI2 production) it was > 100000 nM; in assay [6] it was 630 to 1240 nM; in assay [7], 2640 nM. In assay [3], the “inhibition of PGE2 production” value was found to be 82%. Besides, the “inhibition of COX-1 activity” value in assay [4] (cell-free, mouse, up to the tested range of 1 mM) is “did not show inhibition”; in assay [8] (cell-free, human, up to the tested range of 1 mM) it was “did not show inhibition”.

The IC50 is the concentration that inhibits the measured activity by half.
